Assays:
Mus musculus [1] = experiment: Analgesic activity in Swiss mouse assessed as inhibition of acetic acid-induced writhing response at 50 mg/kg, po administered 1 hr before acetic acid challenge measured for 30 mins relative to control; format: functional
Method in brief: (§1)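 Mice of either sex (25–35 g), fasted overnight, dosed by oral gavage with test agent suspended in 0.5% methylcellulose; controls got vehicle alone. Each hind-limb full extension counted as a writhe over 30 min after the noxious agent. % inhibition from treated vs control writhing; groups of 8–10; Student's t-test. Dosing starts at 100 mg/kg, then halved stepwise.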

Mus musculus [2] = experiment: Sedative activity in Swiss mouse assessed as inhibition of spontaneous locomotor activity at 100 mg/kg, po dose measured for every 5 mins up to 90 mins; format: organism-based; set-up: dose 100 mg/kg, route oral
Method in brief: (§2)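 Overnight-fasted mice given compound (0.5% methylcellulose) or vehicle by oral gavage, then housed singly in an activity cage. Locomotion auto-recorded in 5-min intervals for 90 min; pulses of the final 30 min scored. % inhibition versus controls; runs between 9.00 and 13.00; groups of 8–10; Student's t-test.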

Rattus norvegicus [3] = experiment: Acute gastrolesivity in Wistar rat assessed as appearance of gastric damage at 200 mg/kg, po after 5 hrs; format: toxicity, organism-based, Stomach; set-up: dose 200 mg/kg, route oral; details: in vivo
Method in brief: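 Wistar rats (250–300 g), either sex, fasted overnight; compound suspended in 0.5% methylcellulose, single oral gavage at 200 mg kg^-1 (1 mL 100 g^-1). Stomachs excised 5 h later, fixed in 2% formalin, opened along greater curvature, examined by stereomicroscope by blinded observer. Reported as number of animals with gastric damage over treated animals (eight per group).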

Rattus norvegicus [4] = experiment: Antiinflammatory activity against carrageenan-induced paw edema in Wistar rat assessed as inhibition of hind paw edema at 100 mg/kg, po administered 1 hr prior to carrageenan challenge measured after 3 hrs relative to control; format: functional
Method in brief: (§3)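 Wistar rats of either sex (250–300 g), fasted overnight, gavaged with compound in 0.5% methylcellulose. 1 h later, 0.1 mL 1% carrageenan injected subcutaneously into the plantar hind paw. Paw volume read by plethysmometer right after injection and 3 h later. Control edema set as 100, % inhibition from swelling difference. Groups of 8–10; Student's t-test.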

Rattus norvegicus [5] = experiment: Antiinflammatory activity against carrageenan-induced paw edema in Wistar rat assessed as inhibition of hind paw edema at 50 mg/kg, po administered 1 hr prior to carrageenan challenge measured after 3 hrs relative to control; format: functional; method in brief: as §3
Rattus norvegicus [6] = experiment: Antiinflammatory activity against carrageenan-induced paw edema in Wistar rat assessed as inhibition of hind paw edema at 25 mg/kg, po administered 1 hr prior to carrageenan challenge measured after 3 hrs relative to control; format: functional; method in brief: as §3
Rattus norvegicus [7] = experiment: Antiinflammatory activity against carrageenan-induced paw edema in Wistar rat assessed as inhibition of hind paw edema at 12.5 mg/kg, po administered 1 hr prior to carrageenan challenge measured after 3 hrs relative to control; format: functional; method in brief: as §3
Rattus norvegicus [8] = experiment: Antiinflammatory activity against carrageenan-induced paw edema in Wistar rat assessed as inhibition of hind paw edema at 6.25 mg/kg, po administered 1 hr prior to carrageenan challenge measured after 3 hrs relative to control; format: functional; method in brief: as §3
Rattus norvegicus [9] = experiment: Antiinflammatory activity against carrageenan-induced paw edema in Wistar rat assessed as inhibition of hind paw edema at 3.12 mg/kg, po administered 1 hr prior to carrageenan challenge measured after 3 hrs relative to control; format: functional; method in brief: as §3
Rattus norvegicus [10] = experiment: Antiinflammatory activity against carrageenan-induced paw edema in Wistar rat assessed as inhibition of hind paw edema at 1.6 mg/kg, po administered 1 hr prior to carrageenan challenge measured after 3 hrs relative to control; format: functional; method in brief: as §3
Mus musculus [11] = experiment: Analgesic activity in Swiss mouse assessed as inhibition of acetic acid-induced writhing response at 100 mg/kg, po administered 1 hr before acetic acid challenge measured for 30 mins relative to control; format: functional; method in brief: as §1
Mus musculus [12] = experiment: Analgesic activity in Swiss mouse assessed as inhibition of acetic acid-induced writhing response at 25 mg/kg, po administered 1 hr before acetic acid challenge measured for 30 mins relative to control; format: functional; method in brief: as §1
Mus musculus [13] = experiment: Analgesic activity in Swiss mouse assessed as inhibition of acetic acid-induced writhing response at 12.5 mg/kg, po administered 1 hr before acetic acid challenge measured for 30 mins relative to control; format: functional; method in brief: as §1
Mus musculus [14] = experiment: Analgesic activity in Swiss mouse assessed as inhibition of acetic acid-induced writhing response at 6.25 mg/kg, po administered 1 hr before acetic acid challenge measured for 30 mins relative to control; format: functional; method in brief: as §1
Mus musculus [15] = experiment: Sedative activity in Swiss mouse assessed as inhibition of spontaneous locomotor activity at 50 mg/kg, po dose measured for every 5 mins up to 90 mins; format: organism-based; set-up: dose 50 mg/kg, route oral; method in brief: as §2
Mus musculus [16] = experiment: Sedative activity in Swiss mouse assessed as inhibition of spontaneous locomotor activity at 12.5 mg/kg, po dose measured for every 5 mins up to 90 mins; format: organism-based; set-up: dose 12.5 mg/kg, route oral; method in brief: as §2
Mus musculus [17] = experiment: Sedative activity in Swiss mouse assessed as inhibition of spontaneous locomotor activity at 10 mg/kg, po dose measured for every 5 mins upto 90 mins; format: functional; method in brief: as §2
Rattus norvegicus [18] = experiment: Antiinflammatory activity against carrageenan-induced paw edema in Wistar rat assessed as inhibition of hind paw edema at 10 mg/kg, po administered 1 hr prior to carrageenan challenge measured after 3 hrs relative to control; format: functional; method in brief: as §3
Mus musculus [19] = species on record: Mus musculus; experiment: animal or person; details: Swiss, po, read-out: INH

Q: How did the inhibition in vivo at 50 mg/kg (Mus musculus [1]) turn out when `CCNC(=O)c1c(NCC(C)C)c2cccnc2n2c(C(C)C)nnc12` was run?
A: The inhibition in vivo at 50 mg/kg was 21%.

Q: What about the inhibition at 100 mg/kg (Mus musculus [2]) of the same compound?
A: The inhibition at 100 mg/kg was 48%.

Q: And the Activity (Rattus norvegicus [3])?
A: Its Activity is “Non-toxic”.

Q: And the inhibition in vivo at 100 mg/kg (Rattus norvegicus [4])?
A: Its inhibition in vivo at 100 mg/kg is 60%.

Q: What about the inhibition in vivo at 50 mg/kg (Rattus norvegicus [5]) of the same compound?
A: Its inhibition in vivo at 50 mg/kg is 50%.

Q: And the inhibition in vivo at 25 mg/kg (Rattus norvegicus [6])?
A: Its inhibition in vivo at 25 mg/kg is 47%.

Q: And the inhibition in vivo at 12.5 mg/kg (Rattus norvegicus [7])?
A: The inhibition in vivo at 12.5 mg/kg was 49%.

Q: And the inhibition in vivo at 6.25 mg/kg (Rattus norvegicus [8])?
A: The inhibition in vivo at 6.25 mg/kg was 40%.

Q: And the inhibition in vivo at 3.12 mg/kg (Rattus norvegicus [9])?
A: Its inhibition in vivo at 3.12 mg/kg is 35%.

Q: And the inhibition in vivo at 1.6 mg/kg (Rattus norvegicus [10])?
A: Its inhibition in vivo at 1.6 mg/kg is 18%.

Q: And the inhibition in vivo at 100 mg/kg (Mus musculus [11])?
A: Its inhibition in vivo at 100 mg/kg is 81%.

Q: What does the source list for `CCOc1cnc2c(C(=O)N(CC)CC)c(N3CCN(C)CC3)c3cccnc3n12`?
A: inhibition in vivo at 50 mg/kg (Mus musculus [1]): 62%; inhibition in vivo at 25 mg/kg (Mus musculus [12]): 54%; inhibition in vivo at 12.5 mg/kg (Mus musculus [13]): 48%; inhibition in vivo at 6.25 mg/kg (Mus musculus [14]): 17%; inhibition at 100 mg/kg (Mus musculus [2]): 60%; inhibition at 50 mg/kg (Mus musculus [15]): 46%; inhibition at 12.5 mg/kg (Mus musculus [16]): 15%; Activity (Rattus norvegicus [3]): Non-toxic; inhibition in vivo at 100 mg/kg (Rattus norvegicus [4]): 26%; inhibition in vivo at 100 mg/kg (Mus musculus [11]): 97%

Q: For `CN1C(=O)CN=C(c2ccccc2)c2cc(Cl)ccc21` [DIAZEPAM], which inhibition in vivo at 10 mg/kg (Mus musculus [17]) is on record?
A: The inhibition in vivo at 10 mg/kg was 98%.

Q: For `COc1ccc2c(c1)c(CC(=O)O)c(C)n2C(=O)c1ccc(Cl)cc1` [INDOMETHACIN], which inhibition in vivo at 10 mg/kg (Rattus norvegicus [18]) is on record?
A: The inhibition in vivo at 10 mg/kg was 51%.

Q: What about the inhibition in vivo at 10 mg/kg (Mus musculus [19]) of the same compound?
A: Its inhibition in vivo at 10 mg/kg is 84%.

Reference: ChEMBL document CHEMBL1156763, “1,8-Naphthyridines VIII. Novel 5-aminoimidazo[1,2-a] [1,8]naphthyridine-6-carboxamide and 5-amino[1,2,4]triazolo[4,3-a] [1,8]naphthyridine-6-carboxamide derivatives showing potent analgesic or anti-inflammatory activity, respectively, and completely devoid of acute gastrolesivity” (Eur J Med Chem, 2010)
